# Entries after “also recorded” stand apart in the source; their conditions may differ.
# Columns and labels:
# [1] = target: T1, EphB1 T697G (Homo sapiens, UniProt P54762, T697G); experiment: EphB1 autophosphorylation in transfected HEK293 cells; assay type: cell-based
# T1 sequence (P54762 18-984 T697G): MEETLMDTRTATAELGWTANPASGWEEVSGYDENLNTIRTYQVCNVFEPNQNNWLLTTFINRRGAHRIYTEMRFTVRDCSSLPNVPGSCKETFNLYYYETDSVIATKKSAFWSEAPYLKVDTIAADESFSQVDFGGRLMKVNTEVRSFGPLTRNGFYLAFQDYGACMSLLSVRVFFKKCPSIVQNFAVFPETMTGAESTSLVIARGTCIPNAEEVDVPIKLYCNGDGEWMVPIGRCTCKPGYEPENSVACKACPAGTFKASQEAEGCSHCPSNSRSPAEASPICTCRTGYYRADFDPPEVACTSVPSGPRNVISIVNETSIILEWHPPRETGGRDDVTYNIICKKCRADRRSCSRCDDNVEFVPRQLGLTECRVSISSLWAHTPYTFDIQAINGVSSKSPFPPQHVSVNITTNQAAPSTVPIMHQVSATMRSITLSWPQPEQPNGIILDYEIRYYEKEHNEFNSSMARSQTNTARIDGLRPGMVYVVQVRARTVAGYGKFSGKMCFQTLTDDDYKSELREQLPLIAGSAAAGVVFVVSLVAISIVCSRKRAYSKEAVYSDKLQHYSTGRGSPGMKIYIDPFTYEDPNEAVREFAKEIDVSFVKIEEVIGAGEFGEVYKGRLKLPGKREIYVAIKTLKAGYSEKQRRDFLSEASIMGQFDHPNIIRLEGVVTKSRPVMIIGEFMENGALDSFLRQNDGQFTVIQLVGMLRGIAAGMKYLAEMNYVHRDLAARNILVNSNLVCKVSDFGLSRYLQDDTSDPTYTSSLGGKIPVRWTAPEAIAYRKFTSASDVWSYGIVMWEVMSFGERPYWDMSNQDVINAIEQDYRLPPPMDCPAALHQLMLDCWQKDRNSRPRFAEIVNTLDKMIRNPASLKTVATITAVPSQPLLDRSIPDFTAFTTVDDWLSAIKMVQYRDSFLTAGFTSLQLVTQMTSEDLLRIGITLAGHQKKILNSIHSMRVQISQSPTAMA
# Outline: (§1)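 HEK293 cells transfected with Eph kinase variants were exposed to a range of test compound concentrations. Lysate protein was quantified by BCA and normalized before Western blotting. Blots were probed for phospho-EphB, total EphB1 or EphB3, and β-actin, giving autophosphorylation relative to total receptor.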
# [2] = tested on: EphB3 WT; experiment: EphB3 autophosphorylation in HEK293 cells co-expressing EphB3 WT; assay type: cell-based, human; conditions: 100 nM; HEK293 co-expressing EphB3 WT and EphB1 T697G; ephrin-B2 stimulation
# Outline: as §1
smiles,measurement,setting,value
Cc1cccc(Cc2nn(C(C)(C)C)c3ncnc(N)c23)c1 [3MB-PP1],inhibition of the three EphB1 alleles in cells,"[1]; 100 nM, HEK293, tested on WT, G703C, T697G",only inhibited the analog-sensitive allele; also recorded: only inhibited EphB1^T697G
same,autophosphorylation of EphB1 T697G,"[1]; 100 nM, HEK293 co-expressing EphB3 WT and EphB1 T697G, ephrin-B2 stimulation",abolished
same,selectivity factor between the two EphB1 mutants (T697G over G703C),[1]; in cells,~ 500
same,autophosphorylation of EphB3 WT,[2],little effect

# — article PMC7485388 (ACS chemical biology, 2017)
